Calls of active or inactive are those of the source.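 How the source made its calls: active means IMP-1 enzyme inhibition with IC50 of 10 µM or lower; inactive means IC50 above 10 µM.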
Target: metallo-beta-lactamase IMP-1 (Pseudomonas aeruginosa)
Test: IMP-1 metallo-beta-lactamase inhibitors, IC50, late-stage follow-up, selectivity assay, biochemical, absorbance (AID 624085)
Conditions: purified IMP-1, nitrocefin hydrolysis, epi-absorbance
Summary of the method: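 Material: purified IMP-1 metallo-beta-lactamase enzyme. Reagent: nitrocefin substrate. Dosing: dilution series per compound, highest nominal amount 60 µM. Timing: 15 min compound–enzyme pre-incubation, then 25 min substrate reaction at 25 °C. Signal: fluorescence quench readout, 480/530 nm, EDTA-stopped. Controls: wells lacking enzyme. Repeats: triplicate wells per concentration. Format: White microtiter plates.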

SMILES: CN1CCN(NC(=O)CN2C(=O)/C(=C/c3c(Cl)cccc3Cl)SC2=S)CC1
- IC50: inactive

SMILES: CN1CCN(NC(=O)CN2C(=O)/C(=C/c3c(Cl)ccc(Cl)c3Cl)SC2=S)CC1
- IC50: 3.02 µM
